Active and inactive are the calls of the source. The calls are words filed in the database; no cut-off is given here.
Assays:
Acetylcholinesterase [1] = molecular target: T1, Acetylcholinesterase (Rattus norvegicus, UniProt P37136); test: Inhibition of rat cortex homogenate AChE using acetylthiocholine iodide as substrate after 15 mins in presence of BuChE inhibitor iso-OMPA by Ellman's method
T1 sequence (P37136 whole entry): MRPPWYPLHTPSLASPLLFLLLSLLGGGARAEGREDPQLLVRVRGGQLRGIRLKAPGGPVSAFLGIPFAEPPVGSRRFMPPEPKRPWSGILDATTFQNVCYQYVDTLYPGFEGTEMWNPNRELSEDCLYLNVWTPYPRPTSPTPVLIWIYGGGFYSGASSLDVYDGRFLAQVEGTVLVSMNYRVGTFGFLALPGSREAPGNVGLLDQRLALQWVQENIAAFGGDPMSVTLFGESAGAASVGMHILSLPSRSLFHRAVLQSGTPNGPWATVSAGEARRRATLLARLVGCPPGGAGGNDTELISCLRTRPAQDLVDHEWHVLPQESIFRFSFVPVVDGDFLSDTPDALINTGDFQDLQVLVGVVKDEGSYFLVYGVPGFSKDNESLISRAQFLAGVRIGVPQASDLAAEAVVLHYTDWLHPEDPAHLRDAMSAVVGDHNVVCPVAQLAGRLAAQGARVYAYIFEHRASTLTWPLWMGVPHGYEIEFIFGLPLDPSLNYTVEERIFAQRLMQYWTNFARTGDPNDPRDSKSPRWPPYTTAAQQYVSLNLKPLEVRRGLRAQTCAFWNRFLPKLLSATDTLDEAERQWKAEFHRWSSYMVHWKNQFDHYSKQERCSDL

Acetylcholinesterase [2] = molecular target: Acetylcholinesterase (Electrophorus electricus, UniProt O42275); test: Inhibition of electric eel AChE using acetylthiocholine iodide as substrate after 15 mins by Ellman's method
Acetylcholinesterase [3] = molecular target: Acetylcholinesterase (Homo sapiens, UniProt P22303); test: Inhibition of human erythrocyte AChE using acetylthiocholine iodide as substrate after 15 mins by Ellman's method
[4] = Metal chelating activity assessed as compound-Zn2+ complex formation by measuring shift in maximum absorption wavelength at 37.5 uM after 30 mins by UV-vis spectrophotometric method
Procedure, shortened: (§1)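 UV absorption scanned from 200 to 600 nm after 30 min at room temperature in methanol. Compound and each metal salt (CuCl2, ZnCl2, AlCl3, FeSO4) were at 37.5 µM final. Spectra compared with and without metal.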

[5] = Metal chelating activity assessed as compound-Fe2+ complex formation by measuring shift in maximum absorption wavelength at 37.5 uM after 30 mins by UV-vis spectrophotometric method; procedure, shortened: as §1
[6] = molecular target: Amyloid-beta precursor protein (Homo sapiens) (UniProt P05067); test: Inhibition of amyloid beta (1 to 42) (unknown origin) self aggregation at 25 uM after 24 hrs by ThT-based fluorometric method relative to control
Procedure, shortened: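 Aβ1-42 (25 µM final) incubated at 37 °C for 24 h ± compound in 50 mM phosphate buffer pH 7.4, with DMSO stocks diluted in buffer. Then 5 µM thioflavin T in 50 mM glycine-NaOH pH 8.5 was added and read at ex 446/em 490 nm. Run in triplicate. % inhibition = (1−IFi/IFc)×100 after background subtraction.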

[7] = molecular target: Amyloid-beta precursor protein (Homo sapiens) (UniProt P05067); test: Inhibition of amyloid beta (1 to 42) (unknown origin) self aggregation at 12.5 uM after 24 hrs by ThT-based fluorometric method relative to control
Procedure, shortened: (§2)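 Aβ1-42 (25 µM final) incubated 24 h at 37 °C with or without compound (1-50 µM) in 50 mM phosphate buffer pH 7.4. Thioflavin T (5 µM in glycine-NaOH pH 8.5) then added, fluorescence read at ex 446/em 490 nm. Inhibition = (1-IFi/IFc)×100 after background subtraction. Run in triplicate.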

[8] = Metal chelating activity assessed as inhibition of Cu2+ induced amyloid beta (1 to 42) aggregation at 25 uM after 24 hrs by ThT-based fluorometric method relative to control
Procedure, shortened: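 Aβ1-42 (25 µM) with Cu2+ (25 µM, one equivalent) in 20 mM HEPES pH 6.6 with NaCl, incubated 24 h at 37 °C ± compound (25 µM). Then 5 µM thioflavin T in glycine-NaOH pH 8.5 was added and read at ex 446/em 490 nm. Triplicate. % inhibition relative to no-compound control.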

[9] = Metal chelating activity assessed as disaggregation of Cu2+ induced amyloid beta (1 to 42) fibrils at 25 uM treated for 24 hrs post Cu2+ treatment for 24 hrs by ThT-based fluorometric method relative to control
Procedure, shortened: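 Fibrils preformed from Aβ1-42 (25 µM) plus Cu2+ (25 µM) in 20 mM HEPES pH 6.6, 150 mM NaCl, 24 h at 37 °C. Compound (25 µM) then added for another 24 h at 37 °C. Thioflavin T (5 µM, glycine-NaOH pH 8.5) fluorescence read at ex 446/em 490 nm. Triplicate.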

SH-SY5Y = test: Cytotoxicity against human SH-SY5Y cells assessed as reduction in cell viability up to 10 uM after 24 hrs by MTT assay; type: cell-based
Procedure, shortened: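 SH-SY5Y cells grown in DMEM with 10% FBS at 37 °C, 5% CO2, seeded 4 × 10^4 cells/well and incubated 24 h. Compounds given at 1, 10 and 100 µM (1% DMSO final) for 24 h. MTT (5 mg/ml) added for 4 h, cells lysed overnight in DMF/SDS, absorbance read at 590 nm against control. Three independent experiments.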

PC-12 [10] = test: Neuroprotective activity against H2O2 induced cell injury in rat PC12 cells assessed as cell viability at 1 uM preincubated for 24 hrs followed by incubation with H2O2 for 2 hrs measured after 24 hrs by MTT assay (reference value: 43.9%); type: functional; conditions: read-out: Activity
Procedure, shortened: (§3)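 PC12 cells in phenol-red-free DMEM with 10% FCS, plated at 10^5 cells/well. Cells preincubated 24 h with compound (1.0 or 10.0 µM; dissolved in 2% DMSO, diluted in PBS), then exposed to H2O2 100 µM for 2 h. Medium replaced; viability assessed 24 h later by MTT (4 h, 37 °C), lysis in DMF/SDS, A590.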

[11] = molecular target: Amyloid-beta precursor protein (Homo sapiens) (UniProt P05067); test: Inhibition of amyloid beta (1 to 42) (unknown origin) self-induced aggregation after 24 hrs by ThT-based fluorometric method; procedure, shortened: as §2
PC-12 [12] = test: Neuroprotective activity against H2O2 induced cell injury in rat PC12 cells assessed as increase in cell viability preincubated for 24 hrs followed by incubation with H2O2 for 2 hrs measured after 24 hrs by MTT assay; type: functional, cell-based; procedure, shortened: as §3
[13] = Solubility of the compound in DMEM in presence of 10% FBS; type: physicochemical

Amyloid-beta precursor protein (Homo sapiens), sequence (P05067 whole entry): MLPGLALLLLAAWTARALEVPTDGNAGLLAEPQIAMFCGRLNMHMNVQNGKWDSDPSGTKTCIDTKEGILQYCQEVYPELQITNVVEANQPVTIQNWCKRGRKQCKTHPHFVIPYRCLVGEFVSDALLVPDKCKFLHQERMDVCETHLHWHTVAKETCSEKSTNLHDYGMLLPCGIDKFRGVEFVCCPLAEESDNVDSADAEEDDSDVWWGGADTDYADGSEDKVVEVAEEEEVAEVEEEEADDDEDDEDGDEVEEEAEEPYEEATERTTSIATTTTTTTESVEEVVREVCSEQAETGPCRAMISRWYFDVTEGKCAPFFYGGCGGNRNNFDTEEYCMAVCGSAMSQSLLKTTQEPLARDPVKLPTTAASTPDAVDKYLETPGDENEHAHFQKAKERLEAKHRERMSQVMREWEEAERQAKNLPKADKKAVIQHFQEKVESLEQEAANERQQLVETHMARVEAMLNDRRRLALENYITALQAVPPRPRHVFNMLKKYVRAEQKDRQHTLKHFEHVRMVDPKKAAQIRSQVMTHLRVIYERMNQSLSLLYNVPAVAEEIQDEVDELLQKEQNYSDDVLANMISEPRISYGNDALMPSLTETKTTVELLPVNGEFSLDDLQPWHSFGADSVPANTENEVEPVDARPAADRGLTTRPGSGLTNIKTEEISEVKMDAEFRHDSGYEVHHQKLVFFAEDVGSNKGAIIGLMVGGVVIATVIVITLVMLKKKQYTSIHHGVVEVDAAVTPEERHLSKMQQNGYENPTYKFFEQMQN
Acetylcholinesterase (Homo sapiens, UniProt P22303), sequence (P22303 whole entry): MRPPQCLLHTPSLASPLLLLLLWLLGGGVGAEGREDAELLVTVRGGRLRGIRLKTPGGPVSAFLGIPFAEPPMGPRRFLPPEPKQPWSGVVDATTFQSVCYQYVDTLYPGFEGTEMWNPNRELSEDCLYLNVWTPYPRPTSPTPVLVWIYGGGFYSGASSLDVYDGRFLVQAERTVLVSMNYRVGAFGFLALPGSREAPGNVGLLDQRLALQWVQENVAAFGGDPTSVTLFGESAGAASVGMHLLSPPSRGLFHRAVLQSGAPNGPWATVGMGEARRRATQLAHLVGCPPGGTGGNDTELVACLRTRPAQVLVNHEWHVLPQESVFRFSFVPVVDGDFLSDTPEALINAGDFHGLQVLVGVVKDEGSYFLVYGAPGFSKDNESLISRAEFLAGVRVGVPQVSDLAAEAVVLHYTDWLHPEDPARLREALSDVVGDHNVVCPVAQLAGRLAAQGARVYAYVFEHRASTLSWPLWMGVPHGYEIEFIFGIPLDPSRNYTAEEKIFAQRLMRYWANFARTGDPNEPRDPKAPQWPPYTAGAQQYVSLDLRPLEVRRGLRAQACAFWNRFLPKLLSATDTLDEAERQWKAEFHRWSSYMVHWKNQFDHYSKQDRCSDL
Acetylcholinesterase (Electrophorus electricus, UniProt O42275), sequence (O42275 whole entry): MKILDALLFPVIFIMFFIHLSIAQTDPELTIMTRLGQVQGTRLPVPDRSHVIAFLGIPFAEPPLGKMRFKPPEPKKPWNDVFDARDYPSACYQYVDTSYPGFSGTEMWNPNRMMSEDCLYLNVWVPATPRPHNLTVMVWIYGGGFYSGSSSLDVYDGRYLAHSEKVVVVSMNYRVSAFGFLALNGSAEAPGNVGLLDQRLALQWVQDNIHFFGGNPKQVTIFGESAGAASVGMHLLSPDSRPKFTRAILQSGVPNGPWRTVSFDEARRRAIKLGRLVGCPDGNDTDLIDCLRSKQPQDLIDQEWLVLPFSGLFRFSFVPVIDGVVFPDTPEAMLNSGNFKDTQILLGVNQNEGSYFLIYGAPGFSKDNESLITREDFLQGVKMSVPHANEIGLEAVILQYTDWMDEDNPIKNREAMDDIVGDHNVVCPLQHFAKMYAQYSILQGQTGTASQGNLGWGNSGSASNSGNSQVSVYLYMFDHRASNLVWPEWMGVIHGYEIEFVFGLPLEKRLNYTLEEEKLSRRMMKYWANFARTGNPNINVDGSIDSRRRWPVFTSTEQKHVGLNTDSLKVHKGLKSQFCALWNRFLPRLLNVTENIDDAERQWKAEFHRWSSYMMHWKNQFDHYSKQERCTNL

CCN(CCCCNC(=O)COc1ccc(-c2cc(=O)c3c(O)c(OC)c(OC)cc3o2)cc1)Cc1ccccc1OC
IC50 (Acetylcholinesterase [1]): 51 nM
IC50 (Acetylcholinesterase [2]): 15900 nM
IC50 (Acetylcholinesterase [3]): 39 nM
Activity [4]: inactive
Activity [5]: inactive
inhibition [6]: 57.1%
inhibition [7]: 43.6%
inhibition [8]: 43.4%
Activity [9]: 66.3%
Activity (SH-SY5Y): Non-Toxic
viability at 1 µM (PC-12 [10]): 67.6%
inhibition [11]: Dose-dependent effect
Activity (PC-12 [12]): Dose-dependent effect
solubility [13]: Insoluble
